According to paper PMC3495079 (Biochemistry, 2012):

What was measured:
HsDcpS = target: T1, HsDcpS (Homo sapiens, UniProt Q96C86); assay: HPLC analysis of cap analog hydrolysis by recombinant DcpS; assay type: biochemical; conditions: condition (2): 20 °C, pH 7.6; 15 μM substrate; 0.02 μM DcpS; 60 min or 24 h
T1 sequence (Q96C86 1-337): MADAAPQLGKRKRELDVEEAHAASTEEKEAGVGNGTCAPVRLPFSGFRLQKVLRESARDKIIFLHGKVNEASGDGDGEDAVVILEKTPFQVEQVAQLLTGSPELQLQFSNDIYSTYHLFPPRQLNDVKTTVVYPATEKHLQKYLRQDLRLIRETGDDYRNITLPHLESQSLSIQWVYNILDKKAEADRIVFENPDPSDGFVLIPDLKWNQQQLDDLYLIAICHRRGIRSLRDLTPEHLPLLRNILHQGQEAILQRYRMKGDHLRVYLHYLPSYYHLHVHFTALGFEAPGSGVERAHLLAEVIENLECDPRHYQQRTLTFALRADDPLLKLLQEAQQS
Method in brief: (§1)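 His-tagged recombinant enzyme was expressed in E. coli and purified by Ni-NTA and gel filtration. Cap analog (15 μM) was preincubated 10 min, then DcpS was added at 0.02 or 0.2 μM. Buffers were Tris/MgAc/(NH4)2SO4 at 37 °C, or Tris/KCl/EDTA/DTT at 20 °C. Aliquots were taken at 5–60 min and 24 h and heat-stopped (97 °C, 2.5 min). Reverse-phase HPLC used a methanol/KH2PO4 gradient with A260 and fluorescence detection. Products were identified by retention time, and % substrate hydrolyzed was recorded.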

AsDcpS = AsDcpS (Ascaris suum, UniProt D3K0N9); assay: HPLC analysis of cap analog hydrolysis by recombinant DcpS; assay type: biochemical, A. suum; conditions: condition (2): 20 °C, pH 7.6; 15 μM substrate; 0.02 μM DcpS
CeDcpS = target: T2, CeDcpS (Caenorhabditis elegans, UniProt G5EFS4); assay: HPLC analysis of cap analog hydrolysis by recombinant DcpS; assay type: biochemical, C. elegans; conditions: condition (2): 20 °C, pH 7.6; 15 μM substrate; 0.02 μM DcpS
T2 sequence (G5EFS4 1-311): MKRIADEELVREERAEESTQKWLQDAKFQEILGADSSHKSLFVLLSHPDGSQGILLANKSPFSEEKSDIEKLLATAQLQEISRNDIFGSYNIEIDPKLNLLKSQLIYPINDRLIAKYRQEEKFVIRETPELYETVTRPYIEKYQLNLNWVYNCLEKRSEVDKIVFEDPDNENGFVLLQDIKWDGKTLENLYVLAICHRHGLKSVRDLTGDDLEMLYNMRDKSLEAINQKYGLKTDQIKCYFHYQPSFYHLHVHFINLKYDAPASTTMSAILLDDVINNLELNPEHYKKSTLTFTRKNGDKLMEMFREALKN
Method in brief: as §1

recombinant CeDcpS = conditions: substrate m^7GpppBODIPY; cited from earlier work

Sequence of AsDcpS (D3K0N9 whole entry): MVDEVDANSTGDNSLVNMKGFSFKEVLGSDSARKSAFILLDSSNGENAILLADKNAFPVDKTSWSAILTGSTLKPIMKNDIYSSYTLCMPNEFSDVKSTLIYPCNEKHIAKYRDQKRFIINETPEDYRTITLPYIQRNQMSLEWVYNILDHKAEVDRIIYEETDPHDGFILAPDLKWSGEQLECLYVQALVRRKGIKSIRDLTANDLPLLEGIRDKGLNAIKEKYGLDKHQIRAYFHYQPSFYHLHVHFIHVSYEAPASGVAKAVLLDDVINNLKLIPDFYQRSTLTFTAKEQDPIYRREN

CN(C)c1nc2c(c(=O)[nH]1)[n+](C)cn2[C@@H]1O[C@H](COP(=O)(O)OP(=O)(O)OP(=O)(O)OC[C@H]2O[C@@H](n3cnc4c(=O)[nH]c(N)nc43)[C@H](O)[C@@H]2O)[C@@H](O)[C@H]1O [m3^2,2,7GpppG]
Hydrolysis by DcpS (HPLC, Figure 3) (HsDcpS): not observed
Hydrolysis by DcpS (HPLC, Figure 3) (AsDcpS): readily hydrolyze
Hydrolysis by DcpS (HPLC, Figure 3) (CeDcpS): readily hydrolyze
Ki (recombinant CeDcpS): 28 µM
